Results: ChEMBL document CHEMBL3098044, “Inhibition of carbonic anhydrases from the extremophilic bacteria Sulfurihydrogenibium yellostonense (SspCA) and S. azorense (SazCA) with a new series of sulfonamides incorporating aroylhydrazone-, [1,2,4]triazolo[3,4-b][1,3,4]thiadiazinyl- or 2-(cyanophenylmethylene)-1,3,4-thiadiazol-3(2H)-yl …” (Bioorg Med Chem, 2014)

Assays:
[1] = Inhibition of Sulfurihydrogenibium azorense alpha-carbonic anhydrase preincubated for 15 mins by stopped-flow CO2 hydration assay
In short: (§1)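 Initial rates of CA-catalysed CO2 hydration followed for 10–100 s with phenol red (0.2 mM) read at 557 nm, in 10–20 mM Hepes pH 7.5 with 20 mM Na2SO4 for ionic strength. CO2 1.7–17 mM. Inhibitors in water at 0.01 mM stock, diluted down to 0.01 nM. Enzyme and inhibitor preincubated at room temperature. Uncatalysed rates subtracted. Ki from non-linear least squares and Cheng–Prusoff, mean of at least three determinations.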

[2] = Inhibition of Sulfurihydrogenibium yellowstonense YO3AOP1 carbonic anhydrase preincubated for 15 mins by stopped-flow CO2 hydration assay; in short: as §1

Row | Ki [1] | Ki [2] | SMILES
1 | 116 nM | 89.1 nM | CC(=O)C1=NN(c2ccc(S(N)(=O)=O)cc2)C(=C(C#N)C#N)S1
2 | 21.2 nM | 45.2 nM | COc1ccc(C(=O)N/N=C(C)/C(Cl)=N/Nc2ccc(S(N)(=O)=O)cc2)cc1
3 | 14.9 nM | 6.4 nM | CC(=N\NC(=O)c1cccs1)/C(Cl)=N/Nc1ccc(S(N)(=O)=O)cc1
4 | 13.5 nM | 21.9 nM | CC(=N\NC(=O)c1ccccc1)/C(=N/Nc1ccc(S(N)(=O)=O)cc1)N1CCCCC1
5 | 8.1 nM | 80.6 nM | CC(=N\NC(=O)c1ccc(Cl)cc1)/C(=N/Nc1ccc(S(N)(=O)=O)cc1)N1CCCCC1
6 | 4 nM | 62.8 nM | COc1ccc(C(=O)N/N=C(C)/C(=N/Nc2ccc(S(N)(=O)=O)cc2)N2CCCCC2)cc1
7 | 0.77 nM | 20.5 nM | CC(=N\NC(=O)c1cccs1)/C(=N/Nc1ccc(S(N)(=O)=O)cc1)N1CCCCC1
8 | 94.5 nM | 42.9 nM | CC(=N\NC(=O)c1ccccc1)/C(=N/Nc1ccc(S(N)(=O)=O)cc1)S(=O)(=O)c1ccccc1
9 | 59.1 nM | 68.3 nM | CC(=N\NC(=O)c1ccc(Cl)cc1)/C(=N/Nc1ccc(S(N)(=O)=O)cc1)S(=O)(=O)c1ccccc1
10 | 169 nM | 78.2 nM | COc1ccc(C(=O)N/N=C(C)/C(=N/Nc2ccc(S(N)(=O)=O)cc2)S(=O)(=O)c2ccccc2)cc1
11 | 21.9 nM | 74.5 nM | CC(=N\NC(=O)c1cccs1)/C(=N/Nc1ccc(S(N)(=O)=O)cc1)S(=O)(=O)c1ccccc1
12 | 18.3 nM | 28.3 nM | Cc1nn2c(C)nnc2s/c1=N/Nc1ccc(S(N)(=O)=O)cc1
13 | 9.7 nM | 47.9 nM | Cc1nn2c(-c3ccccc3)nnc2s/c1=N/Nc1ccc(S(N)(=O)=O)cc1
14 | 193 nM | 38.7 nM | CCOC(=O)/C(C#N)=C1\SC(C(C)=O)=NN1c1ccc(S(N)(=O)=O)cc1
15 | 234 nM | 76.8 nM | CC(=O)C1=NN(c2ccc(S(N)(=O)=O)cc2)/C(=C(\C#N)C(=O)c2ccccc2)S1
16 | 101 nM | 71 nM | CC(=O)C1=NN(c2ccc(S(N)(=O)=O)cc2)/C(=C(\C#N)C(=O)Nc2ccc(S(N)(=O)=O)cc2)S1
17 | 24.3 nM | 6.2 nM | CC(=N\NC(=O)c1ccccc1)/C(Cl)=N/Nc1ccc(S(N)(=O)=O)cc1
18 | 18.5 nM | 51.1 nM | CC(=N\NC(=O)c1ccc(Cl)cc1)/C(Cl)=N/Nc1ccc(S(N)(=O)=O)cc1

Row | SMILES | Ki [1] | Ki [2]
19 | CC(=O)Nc1nnc(S(N)(=O)=O)s1 [ACETAZOLAMIDE] | 0.9 nM | […]
